The term Ki denotes the dissociation constant of the complex between target and ligand, obtained from inhibition or displacement.

In ChEMBL document CHEMBL3621177, “Modulation of the Interaction between a Peptide Ligand and a G Protein-Coupled Receptor by Halogen Atoms” (ACS Med Chem Lett, 2015) one finds Ki and Ratio Ki data, which are given here for 13 molecules.

The nature of assay [1]: Displacement of [3H]diprenorphine from zebrafish delta1a opioid receptor expressed in HEK293 cell membranes by radioligand displacement assay. Further details: species or system Danio rerio. An outline of the steps: (§1)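 Competition binding on membranes from stably transfected HEK293 cells expressing the zebrafish μ, δ1a or δ1b receptor. Cells were grown to 80% confluence, harvested and pelleted before membrane preparation. [3H]-diprenorphine served as radioligand. Nonspecific binding was defined with 10 μM naloxone. Data were fitted to a one-site displacement model.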
In general terms: Loss of bound radioactivity is the signal in a displacement assay; it reports binding, not function.

The nature of assay [2]: Displacement of [3H]diprenorphine from zebrafish mu opioid receptor expressed in HEK293 cell membranes by radioligand displacement assay. Details: species or system Danio rerio. An outline of the steps: as §1
Assay [3] in a line: Displacement of [3H]diprenorphine from zebrafish delta1b opioid receptor expressed in HEK293 cell membranes by radioligand displacement assay. Details: species or system Danio rerio. The procedure, abridged: as §1
The species named for assay [4] is Danio rerio. The assay is described as follows: Selectivity index, ratio of Ki for zebrafish delta1a opioid receptor to Ki for zebrafish mu opioid receptor.

In the case of `NC(=O)[C@H](Cc1ccc(Cl)cc1)NC(=O)[C@H](Cc1c[nH]c2ccccc12)NC(=O)[C@@H]1CCCN1C(=O)[C@@H](N)Cc1ccc(O)cc1`, the results for the Ki in assay [1], in assay [2] and in assay [3] were 1700 nM, 71.9 nM and 2330 nM, respectively.

For `CC(C)C[C@H](NC(=O)[C@H](Cc1ccc(Cl)cc1)NC(=O)CNC(=O)CNC(=O)[C@@H](N)Cc1ccc(O)cc1)C(=O)O`, the Ki in assay [1] is 44.5 nM; in assay [2], 312 nM; in assay [3], 40.6 nM.

With `CC(C)C[C@H](NC(=O)[C@H](Cc1ccccc1I)NC(=O)CNC(=O)CNC(=O)[C@@H](N)Cc1ccc(O)cc1)C(=O)O`, the results for the inhibitory constant (Ki) in assay [1], in assay [2] and in assay [3] were 15.5 nM, 401 nM and 28.5 nM, respectively.

On to `CC(C)C[C@H](NC(=O)[C@H](Cc1ccc(I)cc1)NC(=O)CNC(=O)CNC(=O)[C@@H](N)Cc1ccc(O)cc1)C(=O)O`, for which the Ki in assay [1] came to 44.6 nM; in assay [2], 540 nM; in assay [3] it was 52.9 nM.

Take `CC(C)C[C@H](NC(=O)[C@H](Cc1ccc(F)cc1)NC(=O)CNC(=O)CNC(=O)[C@@H](N)Cc1ccc(O)cc1)C(=O)O`: the Ki in assay [1] is 11.7 nM; in assay [2] it was 210 nM; in assay [3], 10.6 nM.

For the molecule `CC(C)C[C@H](NC(=O)[C@H](Cc1ccc(Br)cc1)NC(=O)CNC(=O)CNC(=O)[C@@H](N)Cc1ccc(O)cc1)C(=O)O`, the Ki stood at 34.1 nM in assay [1], 287 nM in assay [2] and 27.6 nM in assay [3].

`NC(=O)[C@H](Cc1ccc(F)cc1)NC(=O)[C@H](Cc1c[nH]c2ccccc12)NC(=O)[C@@H]1CCCN1C(=O)[C@@H](N)Cc1ccc(O)cc1`: the Ki in assay [1] was 5330 nM; in assay [2] it was 51.6 nM; in assay [3], 4800 nM.

For the molecule `NC(=O)[C@H](Cc1ccc(Br)cc1)NC(=O)[C@H](Cc1c[nH]c2ccccc12)NC(=O)[C@@H]1CCCN1C(=O)[C@@H](N)Cc1ccc(O)cc1`, the Ki in assay [1] came to 1900 nM; in assay [2] it was 135 nM; in assay [3], 2680 nM.

`CC(C)C[C@H](NC(=O)[C@H](Cc1ccccc1F)NC(=O)CNC(=O)CNC(=O)[C@@H](N)Cc1ccc(O)cc1)C(=O)O`: the inhibition constant (Ki) in assay [1] came out at 115 nM; in assay [2], 2230 nM; in assay [3] it was 91.1 nM.

For the molecule `CC(C)C[C@H](NC(=O)[C@H](Cc1ccccc1Cl)NC(=O)CNC(=O)CNC(=O)[C@@H](N)Cc1ccc(O)cc1)C(=O)O`, the inhibition constant Ki in assay [1] worked out at 42.8 nM; in assay [2], 1210 nM; in assay [3], 57.2 nM.

Consider `CC(C)C[C@H](NC(=O)[C@H](Cc1ccccc1Br)NC(=O)CNC(=O)CNC(=O)[C@@H](N)Cc1ccc(O)cc1)C(=O)O`, for which the Ki in assay [1] stood at 24.2 nM; in assay [2] it was 1430 nM; in assay [3], 32.3 nM.

Take `NC(=O)[C@H](Cc1ccc(I)cc1)NC(=O)[C@H](Cc1c[nH]c2ccccc12)NC(=O)[C@@H]1CCCN1C(=O)[C@@H](N)Cc1ccc(O)cc1`: the inhibition constant (Ki) in assay [1] amounted to 1590 nM; in assay [2] it was 294 nM; in assay [3], 1960 nM.

In the case of `NC(=O)[C@H](Cc1ccccc1)NC(=O)[C@H](Cc1c[nH]c2ccccc12)NC(=O)[C@@H]1CCCN1C(=O)[C@@H](N)Cc1ccc(O)cc1` [ENDOMORPHIN-1], in assay [4], the Ratio Ki came to 258. Besides, the values for the inhibition constant Ki in assay [1], in assay [2] and in assay [3] were 8470 nM, 32.8 nM and 6200 nM, respectively.
